Compound activity deposited in PubChem BioAssay by several laboratories.
The list is not random: actives were taken first. Their share in the collection is about 1.5%.
GASC-1 inh: inhibitors of GASC-1 histone demethylase, primary screen, biochemical, fluorescence, DELFIA europium. inhibition, % at 2.35 µM. GST-JMJD2C(1-420) H3K9me3 demethylation. AID 2099, 2009. 0.069% of 330,000 active;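 active = more than half of a compound's replicate wells show inhibition beyond 50%, single wells judged on their own value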;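 also: signal counts dimethyl H3K9 product captured on neutravidin plate; 0% = median of DMSO wells and 100% = 0.3 times that DMSO median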
NR2E3 ag-1: NR2E3 agonists in two-hybrid cells, primary screen, cell-based, luminescence, CHO-S, Gal4-NCOR/VP16-NR2E3. luciferase. inhibition of corepressor binding, % at 3.98 µM. 0.35% of 360,000 active;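 active = inhibition above the mean of all tested compounds plus 3 SD, cut at about 70% in these data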;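 also: 0% = DMSO with NR2E3 transfected cells and 100% = cells lacking NR2E3 construct; higher means lower luciferase signal from less NR2E3 corepressor binding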
Target sequence (Q9Y5X4 whole entry, looked up, the tested form may be a part): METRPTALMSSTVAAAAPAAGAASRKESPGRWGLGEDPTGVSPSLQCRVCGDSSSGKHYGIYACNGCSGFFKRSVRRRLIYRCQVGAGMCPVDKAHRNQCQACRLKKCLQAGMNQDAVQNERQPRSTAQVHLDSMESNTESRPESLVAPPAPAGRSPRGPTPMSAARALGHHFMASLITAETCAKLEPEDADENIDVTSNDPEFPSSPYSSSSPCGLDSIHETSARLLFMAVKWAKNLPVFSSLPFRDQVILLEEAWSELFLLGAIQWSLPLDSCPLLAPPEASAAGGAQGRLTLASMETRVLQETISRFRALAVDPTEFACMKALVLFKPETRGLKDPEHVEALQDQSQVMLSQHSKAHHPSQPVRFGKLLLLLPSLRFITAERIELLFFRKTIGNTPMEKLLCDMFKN
GalR3 antagonist: GalR3 antagonists in HEK293 cells, primary screen, cell-based, fluorescence readout; Galanin receptor type 3 (Homo sapiens), O60755; HEK293 GalR3-CNG cAMP membrane potential fluorescence; galR3 body fused to GalR1 C-terminus; inhibition, % at 3 µM; 0.44% of 360,000 active;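 active = inhibition above the screen-wide average plus 3 SD, cut at about 13% in these data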;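 also: forskolin and galanin both at EC90 stimulate the cells; cAMP rise reported by CNG channel membrane potential dye signal; 0% = forskolin plus galanin with DMSO and 100% = forskolin alone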
697 NFkB inh: inhibitors of PMA/ionomycin-induced NF-kB reporter, 697 cells, primary screen, B-cell NF-kB inhibitor project, cell-based, luminescence, uHTS | 697 B-cell NF-kB luciferase reporter, 16 h | inhibition, % at 4 µM | 0.33% of 330,000 active; in the data active = inhibition above about 35%
Jurkat NFkB inh: inhibitors of induced NF-kB luciferase reporter, primary screen, TCR NF-kB activation inhibitor project, cell-based, luminescence, uHTS. inhibition, % at 4 µM. AID 435003, 2010. 0.53% of 330,000 active. Jurkat, PMA/ionomycin-induced NF-kB luciferase reporter; in the data active = inhibition above about 50%
NR2E3 ag-2: inhibitors of NR2E3-RetCOR corepressor binding, primary screen, NR2E3 agonist project, biochemical, TR-FRET, GST-NR2E3, biotin-RetCOR; Photoreceptor-specific nuclear receptor (Homo sapiens), Q9Y5X4; 1536-well; inhibition of corepressor binding, % at 4.78 µM; 0.12% of 320,000 active;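 active = percent inhibition above the cutoff of mean plus 3 SD of all tested compounds, set per screening campaign, cut at about 20% in these data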;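 also: 0% = DMSO wells and 100% = biotin wells as full block of FRET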
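Material – GST-tagged NR2E3 plus biotinylated RetCOR corepressor · Quantity – NR2E3 fusion 1.35 nM · Times – 5 h incubation at 4 °C · Medium – pH 7.5 Tris-based buffer · Technique – TR-FRET, Eu(K)-anti-GST donor, streptavidin-D2 acceptor, ex 340, em 617/671 nm · Benchmarks – high control biotin, low control 0.6% DMSO · Format – 1536-well plates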
* hit, by the source's call; . = no result shown.

SMILES	GASC-1 inh	NR2E3 ag-1	GalR3 antagonist	697 NFkB inh	Jurkat NFkB inh	NR2E3 ag-2
O=C(Nc1cccc(Cl)c1)Nc1nnc(-c2ccncc2)s1	-9	89*	-8	-107	9	0
O=c1cc(NC2CCCCCC2)[nH]c(=O)[nH]1	54*	-28	0	-2	-15	-3
Cc1c(Cc2ccccc2)c(=O)oc2cc(OC(C)C(=O)NCC3CCC(C(=O)O)CC3)c(Cl)cc12 (stereo not drawn)	11	-30	-4	16	3	5
CCc1ccc(-c2nc(CSCC(=O)N3CCN(c4ccccn4)CC3)c(C)o2)cc1	6	84*	-2	-9	4	4
O=C(Nc1ccc(Cl)cc1)Nc1nnc(-c2ccncc2)s1	-2	-8	5	.	.	2
Oc1ccc(-c2csc(Nc3ccccn3)n2)cc1	5	-120	-9	-175	-121	1
O=[N+]([O-])c1cccc(-c2nnc(C3CC3)o2)c1	-13	-24	-5	5	8	0
COc1ccc(/C=C/C(=O)Nc2ccc(OC)nc2)cc1	-5	19	-2	-2	-12	4
O=C(COc1ccccc1[N+](=O)[O-])N1CCC(Cc2ccccc2)CC1	-7	-13	-1	-2	4	0
COc1ccc(-n2c(C)cc(/C=N/Nc3nnc(C)n3N)c2C)cc1	68*	-17	6	26	11	0
COC(=O)c1c(C)oc2ccc(N(C(=O)c3ccncc3)S(=O)(=O)c3ccccc3)cc12	-3	70*	-3	-32	16	-1
COc1ccc(C(=O)O/N=C(\C)c2cnccn2)cc1	57*	-3	3	-2	2	2
CCN1CCN(Cc2ccc(NC(=O)c3ccc(C)c(NC(=O)c4cncc(-c5cccs5)c4)c3)cc2C(F)(F)F)CC1	.	82*	.	.	.	.
Nc1nonc1-c1nc2ccccc2n1CC(=O)Nc1ccccc1	0	-2	-5	-4	31	2
COc1ccc(C(=O)CSc2nnc(CNC(=O)c3ccc(OC)cc3)n2C)cc1	-4	-17	-2	-1	-1	-1
Cc1cccc(C)c1NS(=O)(=O)c1cc2c3c(c1)CC(=O)N3CCC2	54*	-22	-4	9	-6	5
CCO[C@@H]1OC(C(=O)NC2CC2)=C[C@H](c2c[nH]c3ccccc23)[C@H]1CCCO	52*	7	-2	1	-2	0
CCOC(=O)N1CCC(NC(=O)CS(=O)Cc2nc(-c3ccc(Cl)cc3)oc2C)CC1 (stereo not drawn)	-2	32	-2	6	13	1
CC(=O)Oc1ccccc1C(=O)C=Cc1cccc([N+](=O)[O-])c1	.	-19	28*	.	.	.
CCc1cc2c(COC(=O)c3cc(S(=O)(=O)N4CCOCC4)ccc3F)cc(=O)oc2cc1O	-12	-11	19*	8	2	-1
Cc1ccccc1CN1CCN(C(=O)[C@H]2O[C@@H](n3cnc(C(N)=O)n3)[C@H](O)[C@@H]2O)CC1	.	.	-7	.	.	.
COc1cccc(-n2nnc3c(=O)n(Cc4ccccc4F)cnc32)c1	92*	-54	-2	-3	-13	4
COC(=O)[C@]12C[C@H](CC(=O)NCc3ccccc3)C(=O)N(CCC3=CCCCC3)C1=C[C@H](COCc1ccccc1)O[C@@H]2C	.	.	-11	.	.	.
CCn1c(SCC(=O)NC2CCCC2)nnc1C(C)C	-2	-7	-9	-2	-8	2
O=C(/C=C/c1ccc2c(c1)OCO2)Nc1nc(-c2ccccc2)cs1	42	-25	-8	-8	15	2
O=C1CNC(=S)N1CCc1ccc(O)c(O)c1	12	-30	-1	4	-9	2
Cc1ccc(S(=O)(=O)N2CCOC2CNC(=O)C(=O)NCCc2ccc(S(N)(=O)=O)cc2)cc1 (stereo not drawn)	61*	-4	-4	-2	14	-1
